This is a sample that favours compounds with a hit; in the whole collection about 2% have one here.
DENV2 CPE = inhibitors of DENV2 cytopathic effect, primary screen, cell-based, plate reader, single concentration; DENV2-infected cells, cytopathic effect rescue; CPE inhibition, % at 9.99 µM; 350,000 tested, 1.7% active; AID 651640, 2012; in the data active = CPE inhibition above about 20%, passing the limit was not always enough; inconclusive = no clear call, values can overlap the other calls; tested in BHK-21 cells;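 also: 0% = median of neutral control wells and 100% = median of positive control wells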
S100A4 inh HTS = inhibitors of S100A4-myosin IIA peptide binding, primary screen, biochemical, fluorescence polarization, TAMRA-MyoIIA peptide; Protein S100-A4 (Homo sapiens), P26447; inhibition, % at 10.7 µM; 360,000 tested, 0.14% active; AID 652163, 2013;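 active = mean inhibition of at least 70% across replicates, with every replicate also reaching that level; inconclusive = mean inhibition reaches 70% but some replicates fall short; inactive = mean inhibition below 70%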
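Material: S100A4 monomer protein | Medium: HEPES pH 7.2 with CaCl2, KCl, NaCl, DTT, Triton | Reagent: Labelled myosin peptide probe, 5 nM | Doses: One dose per compound | Times: 5 min incubation before reading | Benchmarks: Neutral control DMSO, positive control TFP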
E-sel inducer = E-selectin induction in HUVECs, primary screen, imaging, HUVEC, immunofluorescence imaging, single point. P16581. normalized: neutral wells 0, TNF-alpha wells 100. activation, % at 7.58 µM. 260,000 tested, 0.37% active. AID 686992, 2013;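 active = mean E-selectin-positive cell signal at least 10% of the positive control, reached in at least 60% of replicates, without over 20% cell loss; inconclusive = no rule given, readout overlaps actives, possibly toxicity-flagged; inactive = the rest, including those meeting only one limit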
Target sequence (P16581 whole entry, looked up): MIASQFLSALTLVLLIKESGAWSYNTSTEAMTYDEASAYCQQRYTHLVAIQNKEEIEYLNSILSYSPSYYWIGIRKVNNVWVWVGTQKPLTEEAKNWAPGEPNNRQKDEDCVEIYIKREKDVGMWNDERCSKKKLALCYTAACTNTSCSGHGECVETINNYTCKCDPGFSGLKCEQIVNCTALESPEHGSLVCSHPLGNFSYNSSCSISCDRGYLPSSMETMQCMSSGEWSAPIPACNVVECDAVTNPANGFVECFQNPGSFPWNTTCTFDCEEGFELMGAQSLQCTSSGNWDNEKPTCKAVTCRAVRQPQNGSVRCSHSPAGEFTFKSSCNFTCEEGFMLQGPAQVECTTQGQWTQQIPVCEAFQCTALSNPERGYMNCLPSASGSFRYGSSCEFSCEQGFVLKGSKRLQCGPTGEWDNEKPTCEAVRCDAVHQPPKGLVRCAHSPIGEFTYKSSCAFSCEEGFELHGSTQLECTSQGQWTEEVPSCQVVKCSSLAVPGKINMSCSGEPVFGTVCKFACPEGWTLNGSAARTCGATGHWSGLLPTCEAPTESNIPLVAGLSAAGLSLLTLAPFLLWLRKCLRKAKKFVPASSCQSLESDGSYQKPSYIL
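Read-out: % PE-positive cells | Test system: HUVEC | Doses: One compound dose added by pin transfer | Buffer or medium: EGM-2 over gelatin coat | Signal: Immunofluorescence imaging | Benchmarks: TNF-alpha, DMSO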
Xi reactivation = activators of inactive X chromosome reactivation, primary screen, imaging, XiGFP fibroblasts, GFP high-content imaging, set 2; XiGFP mouse fibroblasts, % GFP-positive cells imaging, 3 d; cells co-treated with 5-aza-dC sensitizer; scaled so ellipticine positive control = 100%; activation, % at 7.58 µM; 360,000 tested, 0.055% active;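 active = mean normalized replicate activation at least 10% and every replicate at or above 10%; inconclusive = only one of the two criteria met; inactive = mean below 10% and not all replicates reach 10%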;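 also: 0% = median of on-plate neutral control wells and 100% = ellipticine 6 µM median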
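Assay system – SV40-immortalized XiGFP fibroblast cells, line 68-5-11 · Buffer or medium – DMEM supplemented with 5-aza-dC as sensitizing agent · Dosing – one concentration, pinned · Benchmarks – positive control ellipticine, 6 µM final · Times – 3 days compound exposure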
The depositor's hits bear a star; ? = inconclusive; · = no result shown.

SMILES | DENV2 CPE | S100A4 inh HTS | E-sel inducer | Xi reactivation
C[C@H](CO)N1C[C@H](C)[C@@H](CN(C)S(=O)(=O)c2cn(C)cn2)Oc2ncc(C3=CCCC3)cc2C1=O | 23* | -12 | 1 | 0
COc1ccc(NC(=O)Nc2ccc3c(c2)C(=O)N([C@@H](C)CO)C[C@H](C)[C@H](CN(C)C(=O)Nc2ccc4c(c2)OCO4)OCCCC[C@@H](C)O3)cc1 | -3 | -7 | 0 | 0
Cc1ccc(O)c(N=Nc2ccc(S(=O)(=O)N3CCCC3)cc2)c1 | -1 | 1 | 0 | 61*
COC(=O)[C@H]1[C@H](CO)[C@H]2Cn3c(ccc(C4=CCCCC4)c3=O)[C@H]2N1Cc1cccnc1 | 26* | -13 | 0 | 0
CSC1=NC(C)(C)CC2(C)Nc3ccccc3N12 (stereo not drawn) | 1 | 24 | · | 0
CO[C@H]1CN(C)C(=O)c2ccc(NC(=O)Nc3cc(F)ccc3F)cc2OC[C@@H](C)N(C(=O)c2ccccn2)C[C@H]1C | 38* | -4 | 0 | 0
OC[C@@H]1[C@H](c2ccc(C#Cc3ccccc3F)cc2)[C@H]2CN(Cc3cncnc3)CCCCN12 | -26 | 56 | 0 | 0
CC(=O)c1cccc(N/C=C\c2nnnn2-c2ccc(F)cc2)c1 | · | · | 0 | 0
COc1ccc(C)cc1NS(=O)(=O)c1ccc2c(c1)N(C)CCO2 | 3 | 84* | · | 0
COc1ccc(NC(=O)N(C)C[C@H]2Oc3ccc(NC(=O)Nc4cccc5ccccc45)cc3CC(=O)N([C@@H](C)CO)C[C@@H]2C)cc1 | 0 | 5 | 1 | 0
C[C@H](CO)N1C[C@H](C)[C@@H](CN(C)Cc2ccccc2)Oc2ccc(NC(=O)Nc3ccccc3)cc2CC1=O | 25* | -8 | · | -1
Cc1ccc(NC(=O)CSc2nnc(-c3cc(C)[nH]n3)n2N)c(C)c1 | -4 | -3 | · | 0
NC(=S)N=Nc1c(O)n(Cc2ccc(F)cc2)c2ccccc12 | · | · | · | 1
C[C@@H]1CN([C@@H](C)CO)C(=O)c2cc(NC(=O)Nc3ccc4c(c3)OCO4)ccc2O[C@@H]1CN(C)Cc1ccc2c(c1)OCO2 | 42* | 7 | 0 | 0
CC1=NCCN1CCNC(=O)Nc1ccc(C(C)(C)C)cc1 | 24* | -7 | · | 0
O=C(C[C@@H]1CC[C@@H]2[C@H](COC[C@H](O)CN2Cc2ccc3c(c2)OCO3)O1)N1CCOCC1 | -7 | -4 | 0 | 0
O=S(=O)(c1ccccc1)N1[C@@H]2CNC[C@H]1C2c1ccc(-c2ccccc2)cc1 (stereo partly drawn) | 68* | 0 | -1 | 0
O=C(Cc1cccc(C(F)(F)F)c1)Nc1cccc(S(=O)(=O)N2CCCC2)c1 | -2 | -4 | 0 | 0
O=C(N/N=C/c1cc(Br)ccc1O)c1cccc(N2CCCC2=O)c1 | · | · | 0 | 1
Cc1ccc(S(=O)(=O)Nc2ccc3c(c2)C(=O)N([C@H](C)CO)C[C@@H](C)[C@H](CN(C)Cc2ccc(C(F)(F)F)cc2)OCCCC[C@@H](C)O3)cc1 | -28 | 58 | · | 0
CC(C)NC(=O)Nc1ccc2c(c1)C(=O)N([C@H](C)CO)C[C@H](C)[C@H](CN(C)Cc1ccc(C(F)(F)F)cc1)O2 | -3 | 5 | -20 | 0

Screening results: PubChem, Broad Institute
